Data on two molecules can be found in ChEMBL document CHEMBL4257448, “Deciphering the origins of molecular toxicity of combretastatin A4 and its glycoconjugates: interactions with major drug transporters and their safety profiles in vitro and in vivo” (Medchemcomm, 2017).

Converted amounts (≈) assume the structure as drawn.

Data set [1] can be described thus: Aqueous solubility of the compound after 1 hrs by HPLC-UV method. Type of data set: physicochemical. The settings on record: deionized water. The gist of the method:
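Shaken in tubes at 25 °C for 1 h, protected from light, then filtered through 0.2 μm filters; filtrate diluted in deionized water and quantified by reversed-phase HPLC-UV (C18 column, room temperature, methanol/water 70:30 v/v, 1.0 mL min−1).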

Another data set has as its system Mus musculus. Briefly: Ratio of compound MTD to CA4 MTD in ip dosed DBA/2 mouse assessed as reduction in 15% body weight administered as daily dose for 3 days. In kind it is ADME, organism-based. As to conditions: in vivo, 72 h.
A short description of data set [2]: Toxicity in ip dosed DBA/2 mouse assessed as reduction in 15% body weight administered as daily dose for 3 days. In kind it is organism-based. The settings on record: in vivo. The method, boiled down: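 Adult male DBA/2 mice were dosed i.p. at 10 mL kg−1, with 5 per group. Controls (n = 8) received saline. MTD was the dose allowing 15% median body-weight loss with no toxic deaths or marked change in general signs within 3 days.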

Data set [3] has as its system HT-29. The data set is described as follows: Cytotoxicity against human HT-29 cells assessed as reduction in cell viability after 72 hrs by MTT assay. Type of data set: functional, cell-based. The settings on record: HT-29, 72 h. The method, boiled down:
(§1)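 HT29 cells were cultured in RPMI-1640 with glutamine and 10% FBS, seeded at 2000–7500 cells/well, and exposed for 72 h to drug in DMSO (final DMSO <0.1%). MTT was added at 0.83 mg mL−1 final and incubated overnight, then cells were lysed in SDS/HCl and read at 570 nm. Survival was expressed as percent of drug-free control; five replicate wells.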

The nature of data set [4]: Cytotoxicity against HEK293FT cells expressing GLUT1 assessed as reduction in cell viability up to 20 uM. Type of data set: cell-based. The settings on record: human.
Data set [5] can be described thus: Ratio of CA4 aqueous solubility to test compound aqueous solubility. Type of data set: physicochemical. The settings on record: buffer.
Data set [6] is described as follows: Cytotoxicity against HEK293FT cells assessed as reduction in cell viability up to 20 uM. In kind it is cell-based. As to conditions: human.
For data set [7], the system named is HT-29. The data set is described as follows: […] for human HT-29 cells assessed as reduction in cell viability after 72 hrs by MTT assay. Type of data set: functional. The method, boiled down: as §1
(In general: Formazan colour is commonly taken as a measure of viable cells.)

For orientation: solubility means the concentration that dissolves in the medium under given conditions. A high value points to much dissolved substance. By IC50 is commonly meant the midpoint of a concentration-inhibition curve. `COc1ccc(/C=C\c2cc(OC)c(OC)c(OC)c2)cc1O[C@H]1O[C@H](CO)[C@@H](O)[C@H](O)[C@@H]1O`: the concentration in solution in data set [1] (solubility at 1 h) was 5890 µg/mL (≈ 12.3 mM). In addition, the Ratio was 16 in the data set on Mus musculus and 1963 in data set [5]. Further, the MTD at 72 h in data set [2] was found to be 400 mg/kg. In addition, the IC50 in the data set on HT-29 [3] turned out to be 11.4 µM. For the same molecule, the Activity entry in data set [4] and in data set [6] was “Toxic” each time. The “Ratio IC50” value in the data set with HT-29 [7] is 15.89.
`COc1ccc(/C=C\c2cc(OC)c(OC)c(OC)c2)cc1O[C@@H]1O[C@H](CO)[C@H](O)[C@H](O)[C@H]1O` returned a solubility at 1 h in data set [1] of 2560 µg/mL (≈ 5.35 mM). Besides, the figures for the Ratio (in the data set on Mus musculus; in data set [5]) were 34 and 853, respectively. Further, the MTD at 72 h in data set [2] is 550 mg/kg. In addition, the IC50 with HT-29 [3] was determined as 39.3 µM. Moreover, the Activity result in data set [4] and in data set [6] was “Toxic” in each case. Besides, the “Ratio IC50” value in the data set with HT-29 [7] is on record as 54.61.
